For five compounds, inhibition and EC50 results are on record in ChEMBL document CHEMBL1914293, “Pharmacophore-based discovery of FXR-agonists. Part II: identification of bioactive triterpenes from Ganoderma lucidum” (Bioorg Med Chem, 2011).

Common to all, as to format: functional, cell-based
The subject of assay [1] is HUVEC. In words: Antiinflammatory activity in human HUVEC cells assessed as inhibition of LPS-induced IL-8 mRNA expression at 5 uM for 10 mins measured after 4 hrs of LPS challenge by Q-PCR analysis. Summed up:
(§1)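 hTERT-immortalized HUVEC (HUVECtert) were grown in M199 with 20% FBS, endothelial cell growth supplement and antibiotics. Cells were treated with compounds at 5 μM, then stimulated with TNFα (human recombinant, 100 ng/mL) or LPS (E. coli 055:B5, 300 ng/mL). IL-8 and E-selectin mRNA were measured by qPCR, normalized to β2-microglobulin (Pfaffl method), and expressed as fold over untreated control. Statistics used ANOVA with Bonferroni post-test.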

Assay [2] deals with HUVEC. Nature of the assay: Antiinflammatory activity in human HUVEC cells assessed as inhibition of TNF-alpha-induced IL-8 mRNA expression at 5 uM for 10 mins measured after 4 hrs of LPS challenge by Q-PCR analysis. Summed up:
as §1

For assay [3], the system named is HUVEC. In words: Antiinflammatory activity in human HUVEC cells assessed as inhibition of LPS-induced E-selectin mRNA expression at 5 uM for 10 mins measured after 4 hrs of LPS challenge by Q-PCR analysis. In short, it runs like this:
as §1

For assay [4], the system named is HUVEC. Nature of the assay: Antiinflammatory activity in human HUVEC cells assessed as inhibition of TNF-alpha-induced E-selectin mRNA expression at 5 uM for 10 mins measured after 4 hrs of LPS challenge by Q-PCR analysis. Summed up: as §1
The target of assay [5] is T1, Bile acid receptor/Retinoic acid receptor RXR-alpha (Mus musculus, UniProt P28700+Q60641).
T1 sequence (P28700 whole entry): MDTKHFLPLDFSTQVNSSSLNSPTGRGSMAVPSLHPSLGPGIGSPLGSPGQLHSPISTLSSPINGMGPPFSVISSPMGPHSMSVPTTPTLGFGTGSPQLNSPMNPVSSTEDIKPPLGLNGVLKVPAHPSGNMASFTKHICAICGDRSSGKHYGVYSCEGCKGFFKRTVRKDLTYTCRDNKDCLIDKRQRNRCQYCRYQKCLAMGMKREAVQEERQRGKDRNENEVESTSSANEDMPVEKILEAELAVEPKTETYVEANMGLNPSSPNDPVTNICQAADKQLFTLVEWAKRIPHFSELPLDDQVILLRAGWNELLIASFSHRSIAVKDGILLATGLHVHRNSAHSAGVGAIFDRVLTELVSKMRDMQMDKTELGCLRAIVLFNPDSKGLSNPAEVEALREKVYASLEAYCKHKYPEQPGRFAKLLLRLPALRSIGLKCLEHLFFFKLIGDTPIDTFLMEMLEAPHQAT
T1 sequence (Q60641 whole entry): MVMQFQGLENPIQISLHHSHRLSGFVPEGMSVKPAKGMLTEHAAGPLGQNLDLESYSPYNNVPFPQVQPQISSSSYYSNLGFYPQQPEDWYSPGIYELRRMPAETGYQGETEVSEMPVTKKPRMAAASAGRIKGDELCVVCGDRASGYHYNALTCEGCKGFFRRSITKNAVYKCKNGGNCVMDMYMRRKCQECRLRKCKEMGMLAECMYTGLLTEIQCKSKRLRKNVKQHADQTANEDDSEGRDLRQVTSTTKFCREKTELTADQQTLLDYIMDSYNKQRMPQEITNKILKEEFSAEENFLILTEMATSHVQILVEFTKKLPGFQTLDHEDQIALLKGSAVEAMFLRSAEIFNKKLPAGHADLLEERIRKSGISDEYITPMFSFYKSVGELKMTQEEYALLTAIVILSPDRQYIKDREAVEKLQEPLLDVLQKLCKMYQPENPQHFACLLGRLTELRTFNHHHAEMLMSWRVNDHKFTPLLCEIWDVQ
In words: Agonist activity at full length mouse FXR/RXRalpha expressed in human HEK293 cells assessed as induction of transcriptional activity after 18 hrs by dual luciferase reporter gene assay. Background: In a reporter assay the amount or activity of a reporter protein is the signal.

Calls of active or inactive are those of the source. The rule behind the calls is not given here. A value given as a limit tells only on which side of the number the result lay.

Turning to `CC(C)[C@@H](C)/C=C/[C@@H](C)[C@H]1CC[C@@H]2[C@]1(C)CC[C@H]1[C@]23C=C[C@]2(C[C@@H](O)CC[C@]12C)OO3` [ERGOSTEROL PEROXIDE], the inhibition entry with HUVEC [1], with HUVEC [2], in the assay on HUVEC [3] and in the assay on HUVEC [4] was “Active” in each case. Besides, in assay [5], the EC50 (as a rule, the midpoint of the concentration-response curve) turned out to be 0.85 µM.
Turning to `C/C(=C/CC[C@@H](C)[C@H]1C[C@H](O)[C@@]2(C)C3=CC[C@H]4C(C)(C)C(=O)CC[C@]4(C)C3=CC[C@]12C)C(=O)O` [GANODERIC ACID TR], the inhibition entry in the assay with HUVEC [1], in the assay on HUVEC [2], with HUVEC [3] and in the assay with HUVEC [4] was “Active” in each case. In addition, the EC50 in assay [5] is more than 14 µM.
On to `C[C@H](CCC=C(CO)CO)[C@H]1CC[C@@]2(C)C3=CC[C@H]4C(C)(C)C(=O)CC[C@]4(C)C3=CC[C@]12C` [GANODERIOL F], for which the inhibition result in the assay on HUVEC [1], in the assay on HUVEC [2], with HUVEC [3] and in the assay with HUVEC [4] was “Active” in each case. Further, in assay [5], the EC50 came out at 5 µM.
In the case of `C[C@H](CC[C@H](O)[C@](C)(O)CO)[C@H]1CC[C@@]2(C)C3=CC[C@H]4C(C)(C)C(=O)CC[C@]4(C)C3=CC[C@]12C` [GANODERMANONTRIOL], the inhibition entry in the assay on HUVEC [1], in the assay on HUVEC [2], with HUVEC [3] and with HUVEC [4] was “Active” each time. Besides, the EC50 in assay [5] is 2.5 µM.
`C[C@H](CC[C@H](O)C(C)(C)O)[C@H]1CC[C@@]2(C)C3=C(CC[C@]12C)[C@@]1(C)CCC(=O)C(C)(C)[C@@H]1CC3=O` [LUCIDUMOL A]: the inhibition entry in the assay with HUVEC [1], in the assay on HUVEC [2], with HUVEC [3] and with HUVEC [4] was “Active” throughout. In addition, the EC50 in assay [5] is more than 18.6 µM.
